These results are taken from ChEMBL document CHEMBL3616400, “Design, Synthesis, and Evaluation of Triazole Derivatives That Induce Nrf2 Dependent Gene Products and Inhibit the Keap1-Nrf2 Protein-Protein Interaction” (J Med Chem, 2015).

Assay [1] concerns the target Keap1/Nrf2 (Homo sapiens) (UniProt Q16236+Q14145). Nature of the assay: Inhibition of kelch domain of Keap1 (unknown origin) interaction to high affinity ETGE motif from Nrf2 unknown origin) at 100 uM by fluorescence polarization assay. The class given is protein assay. In short, it runs like this:
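Fluorescence polarization competition. Keap1 Kelch domain with fluorescein-labelled ETGE peptide FITC-β-DEETGEF-OH (β = β-alanine). Displacement measured with a fixed 100 µM inhibitor; percent inhibition reported.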
On the technique in general: In fluorescence polarisation assays a small probe gives low polarisation when free and higher when bound to something large.

Assay [2] has as its target T1, Nuclear factor erythroid 2-related factor 2 (Mus musculus) (UniProt Q60795).
T1 sequence (whole entry): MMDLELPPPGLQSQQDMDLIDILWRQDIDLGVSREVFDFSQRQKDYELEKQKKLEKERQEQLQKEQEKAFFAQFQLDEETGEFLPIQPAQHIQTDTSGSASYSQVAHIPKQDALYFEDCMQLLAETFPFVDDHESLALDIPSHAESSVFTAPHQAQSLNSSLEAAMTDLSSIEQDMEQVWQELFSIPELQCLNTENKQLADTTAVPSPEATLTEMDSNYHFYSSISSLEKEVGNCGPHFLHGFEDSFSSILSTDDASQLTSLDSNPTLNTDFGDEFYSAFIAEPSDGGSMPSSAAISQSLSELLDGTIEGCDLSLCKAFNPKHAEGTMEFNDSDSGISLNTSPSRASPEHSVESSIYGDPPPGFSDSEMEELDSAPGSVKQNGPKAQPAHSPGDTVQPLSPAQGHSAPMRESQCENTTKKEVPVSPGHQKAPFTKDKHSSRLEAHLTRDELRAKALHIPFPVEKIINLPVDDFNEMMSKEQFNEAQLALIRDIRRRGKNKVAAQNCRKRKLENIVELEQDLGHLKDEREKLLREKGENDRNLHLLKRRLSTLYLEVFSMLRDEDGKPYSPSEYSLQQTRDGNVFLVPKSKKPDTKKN
Nature of the assay: Activation of Nrf2 in mouse Hepa1c1c7 cells assessed as induction of NQO1 production at 10 uM after 24 hrs by MTT colorimetric assay relative to control. It counts as cell-based. In a few lines:
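Hepa1c1c7 mouse hepatoma cells treated at a fixed 10 µM for 24 h. NQO1 enzyme activity read by colorimetric induction assay and expressed as fold induction over control.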
(Formazan colour is commonly taken as a measure of viable cells.)

Sequence of Keap1/Nrf2 (Homo sapiens) (Q14145 whole entry, looked up, the tested form may be a part): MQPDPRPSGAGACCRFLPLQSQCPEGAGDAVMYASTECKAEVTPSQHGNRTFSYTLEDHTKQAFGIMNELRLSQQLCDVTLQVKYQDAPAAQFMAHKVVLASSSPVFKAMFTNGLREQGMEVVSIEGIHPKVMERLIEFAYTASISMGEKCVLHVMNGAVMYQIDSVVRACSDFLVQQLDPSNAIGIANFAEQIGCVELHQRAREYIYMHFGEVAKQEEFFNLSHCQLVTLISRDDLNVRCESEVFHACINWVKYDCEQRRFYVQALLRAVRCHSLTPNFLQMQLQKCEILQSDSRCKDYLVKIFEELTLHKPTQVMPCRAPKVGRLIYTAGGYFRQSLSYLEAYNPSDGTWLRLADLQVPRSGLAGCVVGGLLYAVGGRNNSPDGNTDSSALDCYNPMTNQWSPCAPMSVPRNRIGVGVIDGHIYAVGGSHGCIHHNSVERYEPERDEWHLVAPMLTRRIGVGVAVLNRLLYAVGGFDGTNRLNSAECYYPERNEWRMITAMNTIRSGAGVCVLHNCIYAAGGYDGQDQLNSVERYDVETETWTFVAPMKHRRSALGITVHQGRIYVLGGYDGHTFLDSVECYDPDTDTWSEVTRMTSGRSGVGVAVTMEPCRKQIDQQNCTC
Sequence of Keap1/Nrf2 (Homo sapiens) (Q16236 whole entry, looked up, the tested form may be a part): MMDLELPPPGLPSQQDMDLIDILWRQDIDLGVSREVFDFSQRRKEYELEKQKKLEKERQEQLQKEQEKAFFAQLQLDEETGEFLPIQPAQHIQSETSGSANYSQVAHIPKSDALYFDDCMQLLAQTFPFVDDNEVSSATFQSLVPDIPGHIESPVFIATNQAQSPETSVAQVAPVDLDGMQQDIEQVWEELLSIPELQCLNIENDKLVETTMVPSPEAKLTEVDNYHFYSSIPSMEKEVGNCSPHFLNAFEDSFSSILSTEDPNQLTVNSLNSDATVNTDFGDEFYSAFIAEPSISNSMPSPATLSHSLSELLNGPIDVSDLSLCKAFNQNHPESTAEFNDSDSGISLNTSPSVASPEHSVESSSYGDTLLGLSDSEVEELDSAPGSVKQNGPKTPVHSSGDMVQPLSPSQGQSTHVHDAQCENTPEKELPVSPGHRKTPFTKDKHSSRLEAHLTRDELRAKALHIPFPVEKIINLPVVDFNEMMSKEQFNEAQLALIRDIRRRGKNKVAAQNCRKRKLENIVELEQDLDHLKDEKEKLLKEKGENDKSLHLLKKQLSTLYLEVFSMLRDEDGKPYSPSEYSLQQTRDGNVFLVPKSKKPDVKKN

The inhibition is the share of the control response that was lost under treatment. `N#Cc1cccc(-c2cn(-c3ccc(C(=O)O)cc3)nn2)c1` gave an inhibition in assay [1] of 52.8%. The fold change (FC) in assay [2] came to 0.98.
The corresponding values for `N#Cc1cccc(-n2cc(-c3cccc([N+](=O)[O-])c3)nn2)c1` are 36.8% and 2.33.
Consider `NC(=O)c1ccc(-c2cn(-c3ccc([N+](=O)[O-])cc3)nn2)cc1`, for which the fold change (FC) in assay [2] turned out to be 1.02.
Consider `Cc1cccc(-n2cc(-c3cccc(-c4nnn[nH]4)c3)nn2)c1`, for which, in assay [1], the inhibition was 30.4%. Besides, the fold change (FC) in assay [2] was determined as 0.88.
The matching figures for `O=C(O)c1ccc(-c2cn(-c3ccc([N+](=O)[O-])cc3)nn2)cc1`: 83.8% and 0.89.
In turn, `Ic1cccc(-n2cc(-c3cccc(-c4nnn[nH]4)c3)nn2)c1` gave an inhibition in assay [1] of 51.5%. In assay [2], the fold change (FC) came to 1.03.
For the compound `Cc1cccc(-n2cc(-c3cccc(C#N)c3)nn2)c1`, the inhibition in assay [1] was 49.7%. In addition, the fold change (FC) in assay [2] is 1.69.
Turning to `NC(=O)c1cccc(-c2cn(-c3ccc([N+](=O)[O-])cc3)nn2)c1`, the inhibition in assay [1] is 48%. Besides, the fold change (FC) in assay [2] came out at 1.05.
The compound `NC(=O)c1ccc(-c2cn(-c3cccc([N+](=O)[O-])c3)nn2)cc1` returned an inhibition in assay [1] of 2.34%. Besides, the fold change (FC) in assay [2] amounted to 1.33.
In assay [1], `O=C(O)c1cccc(-c2cn(-c3ccc([N+](=O)[O-])cc3)nn2)c1` returned an inhibition of 82.3%. Further, the fold change (FC) in assay [2] amounted to 1.14.
The corresponding values for `O=[N+]([O-])c1ccc(-c2cn(-c3cccc([N+](=O)[O-])c3)nn2)cc1` are 46.5% and 1.81.
For `O=C(O)c1ccc(-c2cn(-c3cccc([N+](=O)[O-])c3)nn2)cc1`, the inhibition in assay [1] is 87.5%. For the same compound, the fold change (FC) in assay [2] was 1.06.
With `NC(=O)c1ccc(-c2cn(-c3cccc(C(=O)O)c3)nn2)cc1`, the fold change (FC) in assay [2] was 0.79.
With `O=C(O)c1cccc(-c2cn(-c3cccc(C(=O)O)c3)nn2)c1`, the inhibition in assay [1] is 82.3%. For the same compound, the fold change (FC) in assay [2] came to 0.86.
The corresponding values for `O=[N+]([O-])c1cccc(-c2cn(-c3cccc(F)c3)nn2)c1` are 42.6% and 2.27.
The matching figures for `NC(=O)c1ccc(-n2cc(-c3cccc(C(=O)O)c3)nn2)cc1`: 87.6% and 0.91.
The matching figures for `CCOc1cccc(-n2cc(-c3cccc(C#N)c3)nn2)c1`: 24.5% and 1.3.
For `c1cc(-c2cn(-c3cccc(-c4nnn[nH]4)c3)nn2)cc(-c2nnn[nH]2)c1`, the inhibition in assay [1] worked out at 13.7%. Also, the fold change (FC) in assay [2] stood at 0.84.
The matching figures for `O=[N+]([O-])c1cccc(-n2cc(-c3cccc(-c4nnn[nH]4)c3)nn2)c1`: 71.1% and 1.75.
The corresponding values for `O=C(O)c1ccc(-c2cn(-c3ccc(C(=O)O)cc3)nn2)cc1` are 77.3% and 0.9.
The matching figures for `O=[N+]([O-])c1ccc(-n2cc(-c3cccc([N+](=O)[O-])c3)nn2)cc1`: 74.8% and 3.38.
Regarding `NC(=O)c1cccc(-c2cn(-c3cccc(C(N)=O)c3)nn2)c1`, in assay [1], the inhibition was found to be 65.3%.
As for `O=[N+]([O-])c1ccc(-c2cn(-c3ccc([N+](=O)[O-])cc3)nn2)cc1`, the inhibition in assay [1] stood at 72.6%. The fold change (FC) in assay [2] stood at 1.
`NC(=O)c1ccc(-n2cc(-c3cccc([N+](=O)[O-])c3)nn2)cc1` returned an inhibition in assay [1] of 64.5%. Besides, in assay [2], the fold change (FC) was determined as 2.08.
Consider `NC(=O)c1ccc(-c2cn(-c3ccc(C(N)=O)cc3)nn2)cc1`, for which the fold change (FC) in assay [2] is 0.98.
In assay [1], `NC(=O)c1ccc(-n2cc(-c3ccc(C(=O)O)cc3)nn2)cc1` had an inhibition of 76.5%. The fold change (FC) in assay [2] stood at 0.86.
For `NC(=O)c1ccc(-c2cn(-c3ccc(C(=O)O)cc3)nn2)cc1`, the fold change (FC) in assay [2] stood at 0.79.
In the case of `O=C(O)c1ccc(-n2cc(-c3cccc([N+](=O)[O-])c3)nn2)cc1`, the inhibition in assay [1] was found to be 39.4%.
